The record followed here is ChEMBL document CHEMBL3097988, “Synthesis and characterization of new N-(4-(4-chloro-1H-imidazol-1-yl)-3-methoxyphenyl)amide/sulfonamide derivatives as possible antimicrobial and antitubercular agents” (2014).

In brackets after ≈: the same amount, converted by molar mass. Some results are limits rather than exact numbers.

This assay has as its system Mycobacterium tuberculosis. As to the kind of experiment: Antimicrobial activity against multi drug-resistant Mycobacterium tuberculosis after 7 days by resazurin assay. The conditions noted are these: 168 h. The format is functional. In a few lines: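 Resazurin microtitre assay. Cultures were grown in Middlebrook 7H9 with 10% OADC and added to fresh medium in 96-well plates. Test compounds came from 2 mg/mL DMF stocks, with DMF-only controls. Plates were incubated 7 days at 37 °C, then resazurin was added and read after 1 h at 37 °C. MIC was the lowest concentration preventing the blue-to-pink change.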
In turn, `COc1cc(NC(=O)c2ccc([N+](=O)[O-])cc2)ccc1-n1cnc(Cl)c1` came in with an MIC of over 50 µg/mL.
The value for `COc1cc(NC(=O)c2cc(F)cc(C(F)(F)F)c2)ccc1-n1cnc(Cl)c1` was over 50 µg/mL; that for `COc1cc(NC(=O)Cc2cccc(C(F)(F)F)c2)ccc1-n1cnc(Cl)c1` was over 50 µg/mL.
As for `COc1cc(NS(=O)(=O)c2ccc(C(F)(F)F)cc2)ccc1-n1cnc(Cl)c1`, it took 6.25 µg/mL (≈ 14.5 µM) to inhibit growth (MIC).
With `NNC(=O)c1ccncc1` [ISONIAZID], the minimum inhibitory concentration (MIC) came out at 12.5 µg/mL (≈ 91.1 µM).
For the compound `COc1cc(NS(=O)(=O)c2cc(F)cc(C(F)(F)F)c2)ccc1-n1cnc(Cl)c1`, the minimum inhibitory concentration (MIC) worked out at 6.25 µg/mL (≈ 13.9 µM).
Turning to `COc1cc(NC(=O)c2ccccc2)ccc1-n1cnc(Cl)c1`, the MIC was 25 µg/mL (≈ 76.3 µM).
As to `COc1cc(NC(=O)c2cccs2)ccc1-n1cnc(Cl)c1`, the MIC is over 50 µg/mL.
The result for `COc1cc(NS(=O)(=O)c2ccc([N+](=O)[O-])cc2)ccc1-n1cnc(Cl)c1` reads 6.25 µg/mL (≈ 15.3 µM).
`COc1ccc(S(=O)(=O)Nc2ccc(-n3cnc(Cl)c3)c(OC)c2)cc1OC` had a minimal inhibitory concentration (MIC) of over 50 µg/mL.
In the case of `COc1cc(NS(=O)(=O)c2cccc([N+](=O)[O-])c2Cl)ccc1-n1cnc(Cl)c1`, the MIC was determined as 25 µg/mL (≈ 56.4 µM).
Compound `COc1cc(F)c(C(=O)Nc2ccc(-n3cnc(Cl)c3)c(OC)c2)c(F)c1` displayed an MIC of over 50 µg/mL.
The compound `CO[C@H]1/C=C/O[C@@]2(C)Oc3c(C)c(O)c4c(O)c(c(/C=N/N5CCN(C)CC5)c(O)c4c3C2=O)NC(=O)/C(C)=C\C=C\[C@H](C)[C@H](O)[C@@H](C)[C@@H](O)[C@@H](C)[C@H](OC(C)=O)[C@@H]1C` [RIFAMPIN] returned a minimum inhibitory concentration (MIC) of 25 µg/mL (≈ 30.4 µM).
As to `COc1cc(NC(=O)c2ccc(C(F)(F)F)cc2)ccc1-n1cnc(Cl)c1`, the MIC was over 50 µg/mL.
On to `COc1cc(NC(=O)c2ccco2)ccc1-n1cnc(Cl)c1`, for which the MIC is over 50 µg/mL.
The result for `COc1cc(NS(=O)(=O)C2(c3ccc(Cl)cc3)CC2)ccc1-n1cnc(Cl)c1` reads over 50 µg/mL; that for `COc1cc(NC(=O)C2(c3ccc(Cl)cc3)CC2)ccc1-n1cnc(Cl)c1`, 25 µg/mL (≈ 62.1 µM); that for `COc1cc(NC(=O)c2ccc(Cl)cc2Cl)ccc1-n1cnc(Cl)c1`, 25 µg/mL (≈ 63 µM).
The compound `COc1cc(NS(=O)(=O)c2ccc(Cl)cc2Cl)ccc1-n1cnc(Cl)c1` returned a minimum inhibitory concentration (MIC) of over 50 µg/mL.
Take `COc1cc(F)c(S(=O)(=O)Nc2ccc(-n3cnc(Cl)c3)c(OC)c2)c(C(F)(F)F)c1`: it took 25 µg/mL (≈ 52.1 µM) to inhibit growth (MIC).
The compound `COc1cc(NC(=O)c2c(F)ccc(C(F)(F)F)c2Cl)ccc1-n1cnc(Cl)c1` registered a minimum inhibitory concentration (MIC) of 25 µg/mL (≈ 55.8 µM).
Turning to `COc1cc(NS(=O)(=O)c2c(F)ccc(C(F)(F)F)c2Cl)ccc1-n1cnc(Cl)c1`, the minimal inhibitory concentration (MIC) was found to be 6.25 µg/mL (≈ 12.9 µM).
The result for `COc1cc(NC(=O)c2cccc(C(C)C#N)c2)ccc1-n1cnc(Cl)c1` (centres undefined) reads over 50 µg/mL; that for `COc1cc(NS(=O)(=O)c2cccc(C(C)C#N)c2)ccc1-n1cnc(Cl)c1` (centres undefined), 25 µg/mL (≈ 60 µM).
In the case of `COc1cc(NC(=O)c2cccc([N+](=O)[O-])c2Cl)ccc1-n1cnc(Cl)c1`, the MIC is over 50 µg/mL.
In turn, `COc1cc(NS(=O)(=O)Cc2cccc(C(F)(F)F)c2)ccc1-n1cnc(Cl)c1` displayed a minimum inhibitory concentration (MIC) of over 50 µg/mL.
The result for `COc1cc(NS(=O)(=O)c2ccco2)ccc1-n1cnc(Cl)c1` reads 25 µg/mL (≈ 70.7 µM); that for `COc1cc(NS(=O)(=O)c2ccccc2)ccc1-n1cnc(Cl)c1`, 25 µg/mL (≈ 68.7 µM).
The value for `COc1cc(NS(=O)(=O)c2cccs2)ccc1-n1cnc(Cl)c1` was over 50 µg/mL.

For orientation: MIC means the least concentration at which growth counts as inhibited. Higher therefore signals weaker potency.
